Test results reported in PMC6030392 (Neoplasia (New York, N.Y.), 2018).
Read-outs that look alike come from different tables or passages of the source. Marks after values point to notes of the source that are not given here.

Columns and labels:
Bcrp1 = biological target: T1, Bcrp1 (Mus musculus, UniProt Q7TMS5); assay: In vitro Transwell transport, MDCKII parent versus Bcrp1 transduced subline; type: in vitro ADME
T1 sequence (Q7TMS5 1-657): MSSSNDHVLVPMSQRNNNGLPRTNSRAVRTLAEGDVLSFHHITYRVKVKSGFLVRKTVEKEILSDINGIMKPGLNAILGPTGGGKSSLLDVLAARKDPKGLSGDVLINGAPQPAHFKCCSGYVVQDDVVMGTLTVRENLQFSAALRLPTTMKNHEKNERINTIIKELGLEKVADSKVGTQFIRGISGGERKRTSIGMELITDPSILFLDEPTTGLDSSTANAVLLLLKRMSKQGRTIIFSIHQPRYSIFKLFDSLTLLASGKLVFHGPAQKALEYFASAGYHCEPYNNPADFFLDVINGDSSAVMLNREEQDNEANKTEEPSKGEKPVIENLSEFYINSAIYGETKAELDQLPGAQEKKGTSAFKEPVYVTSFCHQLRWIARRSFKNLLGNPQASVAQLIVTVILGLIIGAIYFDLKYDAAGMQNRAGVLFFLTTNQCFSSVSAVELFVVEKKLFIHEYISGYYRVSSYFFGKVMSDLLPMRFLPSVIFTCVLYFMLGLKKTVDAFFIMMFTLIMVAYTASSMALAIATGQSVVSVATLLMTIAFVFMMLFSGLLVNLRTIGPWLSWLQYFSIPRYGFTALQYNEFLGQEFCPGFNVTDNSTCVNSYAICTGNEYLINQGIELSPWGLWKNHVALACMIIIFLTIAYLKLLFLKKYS
How it was run: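 MDCKII parent and Bcrp1-transduced cells were grown 3 days on 3.0 μm polycarbonate Transwell filters (1 × 10⁶ cells/well) in MEM with 10% FBS at 37°C. Test compound (40 μg/ml in OptiMEM) went apical or basolateral. Inhibitor went to both sides, plus a P-gp blocker (5 μM). Sampling was every 30 min to 2 h, with half the donor refreshed each time. Wells leaking >1.5%/h were excluded. Analysis by HPLC.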

[1] = dose level of 100 mg/kg; cited from earlier work
[2] = cited from earlier work
[3] = cited from earlier work; remark: listed apart in the source
[4] = cited from earlier work; remark: listed apart in the source
[5] = Recovery in acceptor compartment of Transwell; type: in vitro ADME; details: after 30 minutes; transport medium pH 7.4
Mdr1a (P-gp) = Mdr1a (P-gp) (Mus musculus, UniProt P21447); assay: In vitro Transwell transport, LLC-PK1 parent versus Mdr1a transduced subline; type: in vitro ADME, murine; details: temozolomide 40 μg/ml; LLC-PK1 vs LLC-Mdr1a
[6] = Stability in culture medium at 37°C; type: physicochemical
[7] = tested on: GSC457 glioblastoma cells; assay: Orthotopic GSC457 glioblastoma efficacy study; type: in vivo, murine; details: oral 100 mg/kg/day × 7
[8] = type: in vivo, FVB mice; details: for AUC 0–7 h, brain: mean ± SE, n ≥ 7
How it was run: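 Male FVB mice (WT, Abcg2^−/−, Abcb1a/b^−/−, Abcb1a/b;Abcg2^−/−; 8–15 weeks) got 50 mg/kg i.v. via tail vein. Groups of […] were sampled at 15 min, 1, 2, 4, 7 h by cardiac puncture (K-EDTA plasma, acidified with 1 M HCl). Brains were homogenized in pH 2 phosphate/1% BSA. Extracts (ethyl acetate) were run on HPLC in duplicate. AUC0–7h by linear trapezoidal rule; brain-to-plasma ratio per animal; two-way ANOVA with Bonferroni.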

[9] = tested on: intracranial Mel57-luc tumors; assay: Intracranial Mel57-luc tumor efficacy study; type: in vivo, FVB nude mice; details: oral 100 mg/kg/day × 5
How it was run: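 WT or Abcb1a/b;Abcg2^−/− FVB nude mice received Mel57-luc cells (100,000 cells/2 μl) stereotactically 2 mm lateral, 1 mm anterior to bregma, 3 mm deep. Tumor load was set by bioluminescence before stratification to oral test compound 100 mg/kg/day for 5 days, untreated control, or combination with oral inhibitor 20–30 min earlier. Repeated imaging was expressed relative to the first measurement and log-transformed.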

[10] = Plasma pharmacokinetics of oral temozolomide; type: in vivo, mice; details: 100 mg/kg oral; WT n = 18, Abcb1a/b;Abcg2^−/− n = 19
[11] = C57BL × DBA/2 F1 mice; cited from earlier work
[12] = cited from earlier work; remark: listed apart in the source
[13] = Abcb1a/b^−/− mice, 50 mg/kg i.v.

Chain of Mdr1a (P-gp) (P21447 whole entry): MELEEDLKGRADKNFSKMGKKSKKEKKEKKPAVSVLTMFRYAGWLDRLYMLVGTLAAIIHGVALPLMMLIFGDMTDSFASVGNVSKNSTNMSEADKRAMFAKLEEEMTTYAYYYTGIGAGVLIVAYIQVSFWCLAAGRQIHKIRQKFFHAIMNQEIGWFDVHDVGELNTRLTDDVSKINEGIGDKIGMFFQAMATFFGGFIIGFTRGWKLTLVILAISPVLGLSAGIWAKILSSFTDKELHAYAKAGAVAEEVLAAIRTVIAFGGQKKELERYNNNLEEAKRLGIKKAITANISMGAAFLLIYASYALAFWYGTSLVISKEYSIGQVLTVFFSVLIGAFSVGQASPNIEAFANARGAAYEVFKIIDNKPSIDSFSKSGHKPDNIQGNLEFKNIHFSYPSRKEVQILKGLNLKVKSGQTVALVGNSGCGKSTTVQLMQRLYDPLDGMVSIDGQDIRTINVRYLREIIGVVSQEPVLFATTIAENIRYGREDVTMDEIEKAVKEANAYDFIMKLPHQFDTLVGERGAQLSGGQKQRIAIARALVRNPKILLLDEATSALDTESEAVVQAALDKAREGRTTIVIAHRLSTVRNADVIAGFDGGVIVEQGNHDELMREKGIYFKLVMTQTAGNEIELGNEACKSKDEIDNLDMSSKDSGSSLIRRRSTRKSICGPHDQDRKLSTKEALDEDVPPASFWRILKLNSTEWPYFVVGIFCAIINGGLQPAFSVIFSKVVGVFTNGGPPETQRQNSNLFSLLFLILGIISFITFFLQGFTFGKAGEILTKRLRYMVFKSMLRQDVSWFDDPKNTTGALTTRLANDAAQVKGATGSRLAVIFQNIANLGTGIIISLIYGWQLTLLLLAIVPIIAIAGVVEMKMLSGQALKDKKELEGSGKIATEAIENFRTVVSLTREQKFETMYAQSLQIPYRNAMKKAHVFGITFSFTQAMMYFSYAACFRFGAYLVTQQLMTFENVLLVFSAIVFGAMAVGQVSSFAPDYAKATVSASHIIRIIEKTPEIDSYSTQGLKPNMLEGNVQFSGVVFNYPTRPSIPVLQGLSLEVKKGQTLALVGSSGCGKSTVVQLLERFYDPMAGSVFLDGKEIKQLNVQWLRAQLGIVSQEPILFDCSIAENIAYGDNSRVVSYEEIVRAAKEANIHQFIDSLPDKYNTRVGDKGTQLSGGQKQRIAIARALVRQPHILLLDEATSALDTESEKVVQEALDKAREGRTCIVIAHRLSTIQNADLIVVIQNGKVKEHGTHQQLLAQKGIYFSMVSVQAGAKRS

## COc1cc2c(cc1OC)CN(CCc1ccc(NC(=O)c3cccc4c(=O)c5cccc(OC)c5[nH]c34)cc1)CC2 [elacridar]
Bcrp1; inhibitor 5 μM in the medium
  effect on Bcrp1-mediated transport of temozolomide: almost completely abrogated

## C#Cc1cccc(Nc2ncnc3cc(OCCOC)c(OCCOC)cc23)c1 [erlotinib]
Bcrp1; inhibitor 10 μM in the medium
  effect on Bcrp1-mediated transport of temozolomide: almost completely abrogated

## COc1cc2ncnc(Nc3ccc(F)c(Cl)c3)c2cc1OCCCN1CCOCC1 [gefitinib]
[1]
  plasma levels: about 10 μM
Bcrp1; inhibitor 10 μM in the medium
  effect on Bcrp1-mediated transport of temozolomide: almost completely abrogated
[2]
  plasma levels achievable in patients relative to the level after 100 mg/kg: about 10 fold lower

## Cc1ccc(NC(=O)c2ccc(CN3CCN(C)CC3)cc2)cc1Nc1nccc(-c2cccnc2)n1 [imatinib]
[3]; significantly enhanced in Abcb1a/b;Abcg2^−/− mice
  brain penetration: poor
[4]
  oral bioavailability: > 90%

## CO[C@@H]1[C@@H](OC(N)=O)[C@@H](O)[C@H](Oc2ccc3c(O)c(NC(=O)c4ccc(O)c(CC=C(C)C)c4)c(=O)oc3c2C)OC1(C)C [novobiocin]
Bcrp1; inhibitor 50 μM in the medium
  effect on Bcrp1-mediated transport of temozolomide: not sufficient

## CC(=O)O[C@H]1C(=O)[C@@]2(C)[C@H]([C@H](OC(=O)c3ccccc3)[C@]3(O)C[C@H](OC(=O)[C@H](O)[C@@H](NC(=O)c4ccccc4)c4ccccc4)C(C)=C1C3(C)C)[C@]1(OC(C)=O)CO[C@@H]1C[C@@H]2O [paclitaxel]
[3]
  higher brain penetration in Abcb1a/b^−/− compared to WT controls: 5 fold

## CC(=O)c1c(C)c2cnc(Nc3ccc(N4CCNCC4)cn3)nc2n(C2CCCC2)c1=O [palbociclib]
[3]
  higher brain penetration in Abcb1a/b^−/− compared to WT controls: approximately 15 fold

## Cn1nnc2c(C(N)=O)ncn2c1=O [temozolomide]
[5]
  fraction of the donor concentration recovered in the acceptor compartment: at least 5%
Mdr1a (P-gp)
  transport by P-gp: very limited, if any, evidence for transport by P-gp
[6]
  half-life: ~30 min
[7]
  tumor growth and survival, Abcb1a/b;Abcg2^−/− compared to WT mice: significantly slower tumor growth and longer survival
[8]; Abcb1a/b;Abcg2^−/− mice, 50 mg/kg i.v., P < .001
  increase of brain accumulation compared to WT mice: 50%
[8]; Abcb1a/b;Abcg2^−/− mice, 50 mg/kg i.v.
  AUC 0–7 h, brain: 57.09 ± 1.32**^/# μg/g.h
[8]; [13]
  increase of brain accumulation compared to WT mice: about 20%
  AUC 0–7 h, brain: 44.51 ± 1.56 µg·h/g
[8]; Abcg2^−/− mice, 50 mg/kg i.v.
  increase of brain accumulation compared to WT mice: 20%
  AUC 0–7 h, brain: 44.78 ± 1.88 µg·h/g
[8]; WT mice, 50 mg/kg i.v.
  AUC 0–7 h, brain: 36.81 ± 1.11 µg·h/g
[8]; combined deletion of Abcb1a/b and Abcg2, P < .001
  increase of brain penetration compared to wild-type controls: 1.5 fold
[8]; knockout vs WT mice, 50 mg/kg i.v.
  effect of absence of drug transporters on plasma clearance: did not affect the plasma clearance
[9]; Abcb1a/b;Abcg2^−/− mice
  antitumor efficacy against intracranial Mel57 tumors, relative to WT mice: significantly higher
[9]; WT mice
  antitumor efficacy against intracranial Mel57 tumors: modest efficacy
[10]
  plasma AUC in Abcb1a/b;Abcg2^−/− versus WT mice: not significantly different
[11]
  oral bioavailability: almost complete
[12]
  main dose-limiting toxicity: bone marrow toxicity
Bcrp1; temozolomide 40 μg/ml, MDCKII vs MDCKII-Bcrp1, zosuquidar 5 μM present
  transport by Bcrp1: clear vectorial transport by Bcrp1
